Measurements pooled from the literature.
Each line is one published result; the experiments were not run side by side.
Ephx2: Bifunctional epoxide hydrolase 2 (Ephx2, Rattus norvegicus, UniProt P80299)
Dihydrofolate reductase: Dihydrofolate reductase (Mycobacterium avium, UniProt O30463)

O=c1cc(-c2ccc(O)cc2)oc2c([C@@H]3OC[C@H](O)[C@H](O)[C@H]3O)c(O)c([C@@H]3O[C@H](CO)[C@@H](O)[C@H](O)[C@H]3O)c(O)c12  IC50 (Calcium/calmodulin-dependent protein kinase type II subunit beta (CAMK2B, Homo sapiens, UniProt Q13554); enzyme activity; inhibitor): 157000 nM
Cc1cc([C@@H](C)Nc2ccccc2C(=O)O)c2nc(N3CCC(F)(F)CC3)c(C#N)c(=O)n2c1  IC50 (Phosphatidylinositol 3-kinase catalytic subunit type 3 (PIK3C3, Homo sapiens, UniProt Q8NEB9); enzyme activity; inhibitor; ADP detection): > 10000 nM
O=C(Nc1ccc(-c2ccc3cccnc3c2)cc1)C1CCN(S(=O)(=O)c2ccccc2Cl)CC1  IC50 (Ephx2; enzyme activity; inhibitor; fluorescence): 8.1 nM
O=C(C=Cc1ccccc1)Nc1cc(-c2ccnc(N3CCC(O)CC3)c2)ccn1  Kd (Estrogen receptor (ESR1, Homo sapiens, UniProt P03372); binding; SPR): 1280 nM
CC[C@H](NC(=O)[C@H](CS(=O)(=O)CC1CC1)N[C@@H](c1ccc(F)cc1)C(F)(F)F)C(=O)C(=O)NC1CC1  IC50 (Dipeptidyl peptidase 1 (Ctsc, Mus musculus, UniProt P97821); enzyme activity; inhibitor; fluorescence): 18000 nM
CN1Cc2c(N)cccc2C(=O)N1C1CCC(=O)NC1=O (stereo not shown)  DC50 (Cereblon/Ikaros (Homo sapiens, UniProt Q13422+Q96SW2); protein level; degrader; luciferase): 67.2 nM
CCCOc1nc(N)nc(N)c1OCCCOc1ccccc1CCC(=O)O  IC50 (Dihydrofolate reductase; enzyme activity; inhibitor): > 5000 nM
O=C1CC[C@H](N2Cc3cc(N4CCN(CC5CCN(c6ccc([C@@H]7c8ccc(O)cc8CC[C@@H]7c7ccccc7)cc6)CC5)CC4)ccc3C2=O)C(=O)N1  IC50 (Glucocorticoid receptor (NR3C1, Homo sapiens, UniProt P04150); ligand displacement; radioligand): 83 nM
Nc1nc(N)c(OCCCOc2ccccc2CCC(=O)O)c(-c2ccc(C(F)(F)F)cc2)n1  IC50 (Dihydrofolate reductase; enzyme activity; inhibitor): 67 nM
O=C(Nc1ccc(-c2ccnc3ccccc23)cc1)C1CCN(S(=O)(=O)c2ccccc2Cl)CC1  IC50 (Ephx2; enzyme activity; inhibitor; fluorescence): 0.7 nM
